The source made the active and inactive calls.
Key:
[1] = test system: unidentified adenovirus; experiment: (§1) In vitro antiviral activity was determined against Adenovirus type 2 in monolayer culture of H.Ep.2 cells; type: functional, organism-based
[2] = test system: LLC-MK2; experiment: In vitro antiviral activity was determined against Punta toro virus in monolayer culture of LLC-MK2 cells; type: functional, cell-based; details: Cercopithecidae
Summary of the method: (§2)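 Virus was adsorbed for 1 h onto monolayers: H.Ep.2 cells for Adenovirus type 2, LLC-MK2 cells for Punta Toro, and Vero cells for Sicilian sandfly fever. Medium with a range of drug concentrations was then added. On the day of maximum cytopathic effect in virus-control wells, the medium was removed and the monolayers were stained with crystal violet. Cytopathic effect was scored microscopically.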

[3] = test system: Vero; experiment: Antiviral activity was determined as inhibition of plaque formation against Rift Valley fever in monolayer culture of Vero cells; type: functional, cell-based; details: Chlorocebus sabaeus
[4] = test system: Vaccinia virus; experiment: Antiviral activity was determined against Vaccinia virus; type: functional, organism-based; details: Orthopoxvirus vaccinia
[5] = test system: Vero; experiment: In vitro antiviral activity was determined against Japanese encephalitis virus in monolayer culture of Vero cells; type: functional, cell-based; details: Chlorocebus sabaeus
[6] = test system: Vero; experiment: In vitro antiviral activity was determined against Sicilian Sandfly Fever virus in monolayer culture of Vero cells; type: functional, cell-based; details: Chlorocebus sabaeus; summary of the method: as §2
[7] = test system: Vero; experiment: In vitro antiviral activity was determined against Yellow Fever virus in monolayer culture of Vero cells; type: functional, cell-based; details: Chlorocebus sabaeus
[8] = test system: Vesicular stomatitis virus; experiment: Antiviral activity was determined against Vesicular Stomatitus virus; type: functional, organism-based
[9] = test system: Human immunodeficiency virus 1; experiment: Antiviral activity was determined against Human immunodeficiency virus; type: functional, organism-based
[10] = test system: Pichinde virus; experiment: Antiviral activity was determined against Pichinde virus; type: functional, organism-based
[11] = test system: unidentified adenovirus; experiment: as §1; type: functional, organism-based; summary of the method: as §2; remark: listed apart in the source

Measured: Activity

O=c1[nH]c(=O)n(COC(CO)C(O)CF)cc1I (stereo not given)
not listed: [9] | [10] | [11]
inactive: all other assays above

Cc1cn(COC2COP(=O)(Oc3ccc([N+](=O)[O-])cc3)OC2CF)c(=O)[nH]c1=O (stereo not given)
inactive: [1] | [4] | [8]

Cc1cn(COC(CO)C(O)CF)c(=O)[nH]c1=O (stereo not given)
not listed: [11]
inactive: all other assays above

NC(=O)c1ncn(COC(CO)C(O)CF)n1 (stereo not given)
not listed: [9] | [10] | [11]
inactive: all other assays above

O=c1ccn(COC(CO)C(O)CF)c(=O)[nH]1 (stereo not given)
not listed: [10] | [11]
inactive: all other assays above

Nc1nc(O)c2ncn(COC(CO)C(O)CF)c2n1 (stereo not given)
not listed: [1] | [10]
inactive: all other assays above

O=c1ccn(COC2COP(=O)(Oc3ccc([N+](=O)[O-])cc3)OC2CF)c(=O)[nH]1 (stereo not given)
inactive: [1] | [4] | [8]
